# Paper PMC4948641 (ChemMedChem, 2015)
# Where “and” joins values, the source holds several entries; their conditions need not be identical. Identical values can stand only once.
# Legend:
# PAMPA permeability = assay type: in vitro ADME; settings: Pe
# [1] = plasma protein binding, mouse; assay type: in vitro ADME
# HeLa cells [2] = assay: HeLa cell proliferation after 24-hour treatment; assay type: cell-based, human; settings: ≤ 10 μM
# In short: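 HeLa cells were treated with the test compound at the indicated concentrations for 24 hours, and proliferation was then assessed. Values are the average ± SEM of ≥4 experiments.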
# IMM potential = assay: Rhodamine 123 uptake counterscreen; assay type: biochemical; settings: read-out: Rh123 uptake EC50, isolated mouse liver mitochondria
# In short: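 Isolated mouse liver mitochondria took up rhodamine 123 as a read-out of inner-membrane potential. The test compound was applied in a concentration series, and interference with Rh123 uptake was recorded. Values are the average ± SEM of ≥4 experiments.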
# [3] = system: mitochondrial permeability transition pore (PTP); assay: CRC of permeabilized HeLa cells; assay type: cell-based, human
# In short: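 Ca2+ retention capacity was measured in permeabilized HeLa cells, 0.8 million cells per condition. The test compound was applied across a concentration range. Results are expressed as the compound-to-solvent CRC ratio, average ± SEM of ≥4 experiments.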
# [4] = aqueous solubility in 1xPBS; assay type: physicochemical
# [5] = system: mitochondrial permeability transition pore (PTP); assay: CRC assay in CyPD-null mouse liver mitochondria; assay type: biochemical
# In short: (§1)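 Isolated mouse liver mitochondria from wild-type or CyPD-knockout mice were used. Ca2+ retention capacity was taken as the amount of Ca2+ needed to open the pore. Mitochondria were treated across a concentration range of test compound or solvent, and results were expressed as the compound-to-solvent CRC ratio. Values are the average ± SEM of ≥4 experiments.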
# plasma stability, human = assay type: in vitro ADME
# [6] = system: mitochondrial permeability transition pore (PTP); assay: Ca2+-induced mitochondrial swelling assay; assay type: biochemical; settings: read-out: mitochondrial swelling EC50; isolated mouse liver mitochondria; 50 μM Ca2+
# In short: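 Mitochondria isolated from mouse liver take up 50 μM Ca2+ to trigger pore-dependent swelling. Swelling is followed across a range of test compound concentrations. Data are the average ± SEM of ≥ 4 experiments.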
# [7] = hepatic microsome stability, mouse; assay type: in vitro ADME; settings: liver microsomes, hepatic microsome stability (% remaining after 1 h)
# [8] = chemical stability with 5x DTT; assay type: physicochemical
# [9] = hepatic microsome stability, human; assay type: in vitro ADME; settings: liver microsomes, hepatic microsome stability (% remaining after 1 h)
# plasma stability, mouse = assay type: in vitro ADME
# aqueous stability = assay type: physicochemical
# HeLa cells [10] = assay: oxygen-consumption rate of intact HeLa cells; assay type: cell-based, human; settings: ≤ 10 μM
# BBB PAMPA permeability = assay type: in vitro ADME; settings: pH 7.4
# [11] = system: mitochondrial permeability transition pore (PTP); assay: Ca2+ retention capacity; assay type: biochemical; settings: isolated mouse liver mitochondria
# In short: as §1
# [12] = plasma protein binding, human; assay type: in vitro ADME
# [13] = system: isolated mouse liver mitochondria; assay: mitochondrial respiration in isolated mouse liver mitochondria; assay type: biochemical
# In short: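 Isolated mouse liver mitochondria were treated with the test compound or solvent, and respiration was measured. Results are expressed as respiratory control ratio, reflecting the capacity to generate ATP. Values are the average ± SEM of ≥4 experiments.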
# [14] = system: Fa2N-4 immortalized human hepatocytes; assay: toxicity towards Fa2N-4 immortalized human hepatocytes; assay type: cell-based
# [15] = as above; assay type: cell-based; settings: human, Fa2N-4 immortalized hepatocytes
compound,measurement,setting,value
"O=C(Nc1ccc(CN2CCCCC2)cc1)c1cc(Cl)cc(OCc2ccccc2)c1 [Compound 4, 3-(benzyloxy)-5-chloro-N-(4-(piperidin-1-ylmethyl)phenyl)benzamide]",Papp,"PAMPA permeability; Donor pH 5.0, Acceptor pH 7.4",1300 ×10⁻⁶ cm/s
same,Papp,"PAMPA permeability; Donor pH 6.2, Acceptor pH 7.4",1340 ×10⁻⁶ cm/s
same,fraction unbound at 1 μM,[1],0.007
same,fraction unbound at 10 μM,[1],0.017
same,effect on HeLa cell proliferation,HeLa cells [2],no effect
same,EC50,IMM potential,24.5 ± 1.12 µM
same,effect on CRC of permeabilized HeLa cells,[3],concentration-dependent increase
same,solubility,"[4]; pH 5, aqueous buffer",22.8 µg/mL and 52.5 µM
same,solubility,"[4]; pH 6.2, aqueous buffer",22.6 µg/mL and 52.1 µM
same,solubility,"[4]; pH 7.4, aqueous buffer",0.64 µg/mL and 1.5 µM
same,increase in CRC in CyPD-null mouse liver mitochondria,[5],7 fold
same,remaining at 3 h,"plasma stability, human",39%
same,EC50,[6],0.28 ± 0.024 µM
same,remaining at 1 h,[7]; +NADPH,30%
same,remaining at 1 h,[7]; -NADPH,74%
same,"chemical stability with 5× DTT, % parent remaining after 8 h",[8],91%
same,remaining at 1 h,[9]; +NADPH,61%
same,remaining at 1 h,[9]; -NADPH,67%
same,remaining at 3 h,"plasma stability, mouse",35%
same,"aqueous stability (1:1 PBS/acetonitrile), % parent remaining after 48 h",aqueous stability,93.4%
same,FCCP-stimulated and oligomycin-sensitive respiration (OCR),HeLa cells [10],No significant differences
same,Papp,BBB PAMPA permeability,113 ×10⁻⁶ cm/s
same,CRC/CRC0 at 12.5 μM,"[11]; 12.5 μM, compound-to-solvent CRC ratio",19.5 ± 1.7
same,maximum CRC ratio relative to CsA-treated mitochondria,[11],about 4 times
same,fraction unbound at 1 μM,[12],0.008
same,fraction unbound at 10 μM,[12],0.008
same,effect on ATP synthesis,[13]; 5 μM,no effect
same,"respiratory control ratios, FCCP-stimulated and oligomycin-sensitive respiration","[13]; ≤ 10 μM, isolated mouse liver mitochondria",No significant differences
same,"selectivity, Fa2N-4 LC50 compared to mitochondrial swelling EC50",[14],114 fold
same,CC50,[15],32 µM
